From ChEMBL document CHEMBL1140710, “Structure-activity relationships of cyclic lactam analogues of alpha-melanocyte-stimulating hormone (alpha-MSH) targeting the human melanocortin-3 receptor” (J Med Chem, 2008)

Experiments:
[1] = target: T1, Melanocortin receptor 3 (Homo sapiens, UniProt P41968); assay: biochemical; format: cell-based, HEK293
[2] = target: T2, Melanocyte-stimulating hormone receptor (Homo sapiens, UniProt Q01726); assay: Displacement of [125I][Nle4,D-Phe7]alpha-MSH from human MC1 receptor expressed in HEK293 cells; format: cell-based
Procedure, shortened: (§1)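 Whole stably transfected HEK293 cells seeded 48 h before assay at 50000 cells/well. Binding buffer: MEM, 25 mM HEPES pH 7.4, 0.2% BSA, 1 mM 1,10-phenanthroline, leupeptin, bacitracin. Cells washed, lysed with NaOH/Triton X-100, gamma-counted. IC50 is mean of two triplicate experiments.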
Target sequence in this assay (Q01726 whole entry): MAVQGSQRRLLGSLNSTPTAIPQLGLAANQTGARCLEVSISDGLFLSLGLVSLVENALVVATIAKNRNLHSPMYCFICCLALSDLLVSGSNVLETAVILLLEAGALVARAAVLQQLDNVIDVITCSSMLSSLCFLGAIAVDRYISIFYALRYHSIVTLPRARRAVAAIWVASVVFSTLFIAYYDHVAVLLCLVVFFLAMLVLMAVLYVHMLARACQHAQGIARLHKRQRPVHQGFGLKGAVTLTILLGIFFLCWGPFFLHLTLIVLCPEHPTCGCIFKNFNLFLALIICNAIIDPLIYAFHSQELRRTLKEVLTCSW

[3] = target: T3, Melanocortin receptor 5 (Homo sapiens, UniProt P33032); assay: Displacement of [125I][Nle4,D-Phe7]alpha-MSH from human MC5 receptor expressed in HEK293 cells; format: cell-based
T3 sequence (P33032 whole entry): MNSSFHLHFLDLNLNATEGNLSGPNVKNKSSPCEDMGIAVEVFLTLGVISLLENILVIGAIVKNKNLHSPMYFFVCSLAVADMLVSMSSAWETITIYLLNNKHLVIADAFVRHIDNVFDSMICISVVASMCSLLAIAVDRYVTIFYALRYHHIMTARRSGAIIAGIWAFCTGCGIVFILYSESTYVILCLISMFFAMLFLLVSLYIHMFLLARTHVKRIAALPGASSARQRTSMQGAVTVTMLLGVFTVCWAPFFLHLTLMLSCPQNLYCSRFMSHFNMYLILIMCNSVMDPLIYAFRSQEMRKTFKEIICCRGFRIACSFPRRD
Procedure, shortened: as §1

[4] = target: T2, Melanocyte-stimulating hormone receptor; assay: Agonist activity at human MC1 receptor expressed in HEK293 cells assessed as intracellular cAMP accumulation; format: functional, cell-based
Procedure, shortened: (§2)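 Stably transfected HEK293 cells seeded 48 h before assay at 50000 cells/well. Cells preincubated 1 min at 37 °C in Earle's balanced salt solution with 0.5 mM IBMX, then exposed to varying peptide concentrations for 3 min at 37 °C. Cells boiled 7 min, cAMP quantified by [3H]cAMP/PKA competition against a standard curve.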
Target sequence in this assay (Q01726 whole entry): as the sequence (Q01726 whole entry) above

[5] = target: T4, Melanocortin receptor 4 (Homo sapiens, UniProt P32245); assay: biochemical; format: cell-based, HEK293
T4 sequence (P32245 whole entry): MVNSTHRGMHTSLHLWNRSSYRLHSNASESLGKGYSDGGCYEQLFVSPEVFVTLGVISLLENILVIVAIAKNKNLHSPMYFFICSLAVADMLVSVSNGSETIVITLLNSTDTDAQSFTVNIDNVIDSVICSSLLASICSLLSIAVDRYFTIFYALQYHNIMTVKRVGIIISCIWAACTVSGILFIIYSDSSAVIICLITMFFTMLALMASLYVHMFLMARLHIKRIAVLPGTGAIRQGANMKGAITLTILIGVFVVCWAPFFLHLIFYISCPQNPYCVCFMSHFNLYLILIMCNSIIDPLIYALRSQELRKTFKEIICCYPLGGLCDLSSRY

[6] = target: T4, Melanocortin receptor 4; assay: Agonist activity at human MC4 receptor expressed in HEK293 cells assessed as intracellular cAMP accumulation at 10 uM relative to MT2; format: functional, cell-based
Procedure, shortened: (§3)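 Stably transfected HEK293 cells seeded 48 h before assay at 50000 cells/well. Cells preincubated 1 min at 37 °C in Earle's balanced salt solution with 0.5 mM IBMX, then exposed to 10 μM peptide for 3 min at 37 °C. Cells boiled 7 min, cAMP measured by [3H]cAMP/PKA competition with a standard curve. Result expressed as percent of cAMP produced by 10 μM MT-II.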

[7] = target: T1, Melanocortin receptor 3; assay: Agonist activity at human MC3 receptor expressed in HEK293 cells assessed as intracellular cAMP accumulation at 10 uM relative to MT2; format: functional, cell-based
Procedure, shortened: as §3

[8] = target: T2, Melanocyte-stimulating hormone receptor; assay: Agonist activity at human MC1 receptor expressed in HEK293 cells assessed as intracellular cAMP accumulation at 10 uM; format: functional, cell-based
Procedure, shortened: as §3
Target sequence in this assay (Q01726 whole entry, looked up): as the sequence (Q01726 whole entry) above

[9] = target: T1, Melanocortin receptor 3; assay: Agonist activity at human MC3 receptor expressed in HEK293 cells assessed as intracellular cAMP accumulation; format: functional, cell-based
Procedure, shortened: as §2

[10] = target: T2, Melanocyte-stimulating hormone receptor; assay: Agonist activity at human MC1 receptor expressed in HEK293 cells assessed as intracellular cAMP accumulation at 10 uM relative to MT2; format: functional, cell-based
Procedure, shortened: as §3
Target sequence in this assay (Q01726 whole entry, looked up): as the sequence (Q01726 whole entry) above

[11] = target: T3, Melanocortin receptor 5; assay: Agonist activity at human MC5 receptor expressed in HEK293 cells assessed as intracellular cAMP accumulation at 10 uM; format: functional, cell-based
Procedure, shortened: as §3

[12] = target: T4, Melanocortin receptor 4; assay: Agonist activity at human MC4 receptor expressed in HEK293 cells assessed as intracellular cAMP accumulation at 10 uM; format: functional, cell-based
Procedure, shortened: as §3

[13] = target: T3, Melanocortin receptor 5; assay: Agonist activity at human MC5 receptor expressed in HEK293 cells assessed as intracellular cAMP accumulation at 10 uM relative to MT2; format: functional, cell-based
Procedure, shortened: as §3

[14] = target: T1, Melanocortin receptor 3; assay: Agonist activity at human MC3 receptor expressed in HEK293 cells assessed as intracellular cAMP accumulation at 10 uM; format: functional, cell-based
Procedure, shortened: as §3

[15] = target: T1, Melanocortin receptor 3; assay: Antagonist activity at human MC3 receptor expressed in HEK293 cells assessed as inhibition of MT2 induced intracellular cAMP accumulation; format: functional, cell-based; conditions: hek293

T1 sequence (P41968 whole entry): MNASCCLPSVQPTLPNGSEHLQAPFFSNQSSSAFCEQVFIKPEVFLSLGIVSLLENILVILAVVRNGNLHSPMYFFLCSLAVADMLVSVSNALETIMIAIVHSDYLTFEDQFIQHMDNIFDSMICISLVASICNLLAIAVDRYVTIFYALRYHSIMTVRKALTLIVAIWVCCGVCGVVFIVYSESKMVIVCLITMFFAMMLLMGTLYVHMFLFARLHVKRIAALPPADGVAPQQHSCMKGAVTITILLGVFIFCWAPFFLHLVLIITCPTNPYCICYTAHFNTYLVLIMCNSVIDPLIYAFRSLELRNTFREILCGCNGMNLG

With `NC(=O)[C@@H]1CCCCNC(=O)c2nccnc2C(=O)N[C@H](Cc2ccc3ccccc3c2)C(=O)N[C@@H](CCCN=C(N)N)C(=O)N[C@@H](Cc2c[nH]c3ccccc23)C(=O)N1` the IC50 [1] was 23 nM, the IC50 [2] was 707 nM and the IC50 [3] was 230 nM. For the same compound, the EC50 [4] was > 3000 nM and the IC50 [5] was > 1000 nM.
Compound `N=C(N)NCCC[C@@H]1NC(=O)[C@@H](Cc2ccccc2)NC(=O)[C@@H]2CCCN2C(=O)/C=C\C(=O)NCCCC[C@@H](C(N)=O)NC(=O)[C@H](Cc2c[nH]c3ccccc23)NC1=O` has an Activity [6] of 0%, an Activity [7] of 80% and an Activity [8] of 0%. The IC50 [1] was > 1000 nM, the EC50 [9] was 100 nM and the IC50 [2] was > 10000 nM. The Activity [10] was 0%, the Activity [11] was 0% and the Activity [12] was 0%. The Activity [13] was 0%, the IC50 [3] was 790 nM and the IC50 [5] was 160 nM.
Compound `N=C(N)NCCC[C@@H]1NC(=O)[C@@H](Cc2ccccc2)NC(=O)[C@@H]2CCCN2C(=O)c2ccccc2C(=O)NCCCC[C@@H](C(N)=O)NC(=O)[C@H](Cc2c[nH]c3ccccc23)NC1=O` has an Activity [6] of 0%, an Activity [7] of 100% and an Activity [8] of 0%. The IC50 [1] was > 1000 nM, the EC50 [9] was 95 nM and the IC50 [2] was > 10000 nM. It also gave an Activity [10] of 0%, an Activity [11] of 0% and an Activity [12] of 0%. The Activity [13] was 0%, the IC50 [3] was > 1000 nM and the IC50 [5] was 777 nM.
`N=C(N)NCCC[C@@H]1NC(=O)[C@@H](Cc2ccc3ccccc3c2)NC(=O)[C@@H]2CCCN2C(=O)c2ccccc2C(=O)NCCCC[C@@H](C(N)=O)NC(=O)[C@H](Cc2c[nH]c3ccccc23)NC1=O` showed an Activity [6] of 0%, an Activity [7] of 0% and an IC50 [1] of 32 nM. The IC50 [2] was 410 nM, the Activity [14] was 0% and the Activity [10] was 80%. For the same compound, the Activity [11] was 0%, the Activity [12] was 0% and the Activity [13] was 0%. For the same compound, the IC50 [3] was 210 nM, the EC50 [4] was > 5000 nM and the IC50 [5] was 430 nM.
For `NC(=O)[C@@H]1CCCCNC(=O)CC[C@H](N)C(=O)N[C@@H](Cc2cnc[nH]2)C(=O)N[C@H](Cc2ccc3ccccc3c2)C(=O)N[C@@H](CCCN=C(N)N)C(=O)N[C@@H](Cc2c[nH]c3ccccc23)C(=O)N1`, the pA2 [15] was 10.6 and the Ki ([1]; hek293) was 5.9 nM.
For `N=C(N)NCCC[C@@H]1NC(=O)[C@@H](Cc2ccccc2)NC(=O)c2cccc(n2)C(=O)NCCCC[C@@H](C(N)=O)NC(=O)[C@H](Cc2c[nH]c3ccccc23)NC1=O`, the Activity [6] was 0%, the Activity [7] was 0% and the IC50 [1] was > 10000 nM. The IC50 [2] was > 10000 nM, the Activity [14] was 0% and the Activity [10] was 15%. The Activity [11] was 0%, the Activity [12] was 0% and the Activity [13] was 0%. For the same compound, the IC50 [3] was > 10000 nM, the EC50 [4] was > 1000 nM and the IC50 [5] was > 10000 nM.
For `N=C(N)NCCC[C@@H]1NC(=O)[C@@H](Cc2ccc3ccccc3c2)NC(=O)c2cccc(n2)C(=O)NCCCC[C@@H](C(N)=O)NC(=O)[C@H](Cc2c[nH]c3ccccc23)NC1=O`, the Activity [6] was 0%, the Activity [7] was 0% and the Activity [8] was 0%. It also gave an Activity [14] of 0%, an Activity [10] of 0% and an Activity [11] of 0%. It also gave an Activity [12] of 0% and an Activity [13] of 0%.
In the case of `NC(=O)[C@@H]1CCCCNC(=O)c2cccc(n2)C(=O)N[C@H](Cc2ccc3ccccc3c2)C(=O)N[C@@H](CCCN=C(N)N)C(=O)N[C@@H](Cc2c[nH]c3ccccc23)C(=O)N1`, the IC50 [1] is reported as > 1000 nM, the IC50 [2] is reported as > 10000 nM and the IC50 [3] is reported as > 10000 nM. The IC50 [5] was > 1000 nM.
